Data set [1] deals with T1, Proto-oncogene tyrosine-protein kinase Src (Homo sapiens, UniProt P12931). The data set can be described thus: Inhibition of Src kinase at 10 uM. An outline of the steps: (§1)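 Kinase reaction with ATP and specific substrate, incubated 1 h at room temperature with test compound (1% DMSO final). Protease solution then added, followed by stabilizer. Read-out by […] at 485/530 nm.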

The next data set relates to MCF7. The data set is described as follows: Antiproliferative activity against human MCF7 cells at < 10 uM after 72 hrs by SRB assay. Type of data set: functional, cell-based. An outline of the steps: (§2)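 Cells seeded at 10,000–15,000 per well and held at 37 °C, 5% CO2. After 24 h compound added across a concentration range for 72 h. Cells then fixed with cold 10% TCA and stained with sulforhodamine B (0.4% in 1% acetic acid). Dye solubilized in 10 mM Tris base and absorbance read. GI50 from [(Ti−Tz)/(C−Tz)]×100 = 50. PC3 and SK-BR3 grown in RPMI 1640 with 10% FBS; A431 and MCF-7 in DMEM with 10% FBS.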
In general terms: In SRB staining, fixed cells bind dye roughly in proportion to their protein.

Data set [2] has as its system PC-3. The data set is described as follows: Inhibition of ERK phosphorylation in human PC3 cells at 0.1 uM by Western blot analysis. Type of data set: cell-based. Particulars: TDE = time-dependent effect. Put shortly: (§3)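 PC3 or A431 cells grown 48 h in 6 cm dishes, then exposed to 0.1 µM compound for varying times. Lysed on ice in Tris pH 7.5/NaCl/EDTA/Triton X-100/DTT/PMSF/glycerol with protease inhibitors, then spun. Protein measured by dye-binding assay. Run on 10% SDS-PAGE, blotted to PVDF, blocked 1 h in 5% milk, and probed for phospho and total ERK and p90RSK.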
(A western blot detects proteins with antibodies after separation by electrophoresis.)

Data set [3] deals with Ribosomal protein S6 kinase alpha-1 (Homo sapiens) (UniProt Q15418). The data set can be described thus: Inhibition of p90RSK phosphorylation in human PC3 cells at 0.1 uM by Western blot analysis. The data set is classed as cell-based. The conditions noted are these: PC-3, TDE = time-dependent effect. An outline of the steps: as §3
Chain of Ribosomal protein S6 kinase alpha-1 (Homo sapiens) (Q15418 whole entry): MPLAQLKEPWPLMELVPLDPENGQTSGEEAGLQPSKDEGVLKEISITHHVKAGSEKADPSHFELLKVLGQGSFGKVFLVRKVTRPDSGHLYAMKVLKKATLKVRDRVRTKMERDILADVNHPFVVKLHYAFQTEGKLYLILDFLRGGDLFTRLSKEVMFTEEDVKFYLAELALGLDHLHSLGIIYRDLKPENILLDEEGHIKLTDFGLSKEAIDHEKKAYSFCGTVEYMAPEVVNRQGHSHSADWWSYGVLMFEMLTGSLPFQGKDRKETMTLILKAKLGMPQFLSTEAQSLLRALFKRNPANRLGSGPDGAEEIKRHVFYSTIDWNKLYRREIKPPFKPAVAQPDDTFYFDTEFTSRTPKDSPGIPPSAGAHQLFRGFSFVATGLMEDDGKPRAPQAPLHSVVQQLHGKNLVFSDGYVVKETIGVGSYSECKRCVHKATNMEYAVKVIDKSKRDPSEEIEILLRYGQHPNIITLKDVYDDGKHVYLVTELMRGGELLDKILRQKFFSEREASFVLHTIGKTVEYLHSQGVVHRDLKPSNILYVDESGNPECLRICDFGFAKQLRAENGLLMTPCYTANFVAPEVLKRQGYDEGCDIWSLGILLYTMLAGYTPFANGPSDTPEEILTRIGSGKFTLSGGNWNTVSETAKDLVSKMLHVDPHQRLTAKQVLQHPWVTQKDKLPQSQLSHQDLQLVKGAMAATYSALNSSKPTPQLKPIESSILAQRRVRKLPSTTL
The test system of data set [4] is A-431. The data set is described as follows: Inhibition of ERK phosphorylation in human A431 cells at 0.1 uM by Western blot analysis. Type of data set: cell-based. The conditions noted are these: TDE = time-dependent effect. Put shortly:
as §3

Data set [5] concerns the target Ribosomal protein S6 kinase alpha-1 (Homo sapiens) (UniProt Q15418). The data set can be described thus: Inhibition of p90RSK phosphorylation in human A431 cells at 0.1 uM by Western blot analysis. Type of data set: cell-based. Particulars: A-431, TDE = time-dependent effect. Put shortly: as §3
Data set [6] deals with PC-3. The data set can be described thus: Inhibition of ERK phosphorylation in human PC3 cells at 0.1 uM after 6 hrs by Western blot analysis. The data set is classed as cell-based. An outline of the steps: as §3
The target in data set [7] is Ribosomal protein S6 kinase alpha-1 (Homo sapiens) (UniProt Q15418). The data set is described as follows: Inhibition of p90RSK phosphorylation in human PC3 cells at 0.1 uM after 6 hrs by Western blot analysis. Particulars: PC-3. Type of data set: cell-based. An outline of the steps: as §3
Data set [8] has as its system A-431. The data set is described as follows: Inhibition of ERK phosphorylation in human A431 cells at 0.1 uM after 6 hrs by Western blot analysis. The data set is classed as cell-based. Put shortly:
as §3

Data set [9] has as its target Ribosomal protein S6 kinase alpha-1 (Homo sapiens) (UniProt Q15418). The data set can be described thus: Inhibition of p90RSK phosphorylation in human A431 cells at 0.1 uM after 6 hrs by Western blot analysis. The data set is classed as cell-based. Particulars: A-431. Put shortly: as §3
The nature of data set [10]: AUC in Sprague-Dawley rat at 5 mg/kg, iv. The data set is classed as ADME, organism-based. Further details: dose 5 mg/kg, route intravenous. The conditions noted are these: plasma. Put shortly: (§4)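 Single dose in Sprague–Dawley rats, iv or po. Rats fasted overnight before oral dosing and fed about 2 h after it; no fasting for iv. Approx. 0.3 mL blood drawn from the tail vein into heparin tubes at various times, then centrifuged to plasma and held at −80 °C. Compound measured by LCMS. t1/2 = 0.693/Ke; AUC by linear trapezoidal rule to 5 h plus extrapolation.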

Data set [11] is described as follows: Cmax in Sprague-Dawley rat at 5 mg/kg, iv. Type of data set: ADME, organism-based. Further details: dose 5 mg/kg, route intravenous. The conditions noted are these: in vivo. An outline of the steps:
as §4

Data set [12] can be described thus: Tmax in Sprague-Dawley rat at 5 mg/kg, iv. Type of data set: ADME, organism-based. Further details: dose 5 mg/kg, route intravenous. Particulars: in vivo. Put shortly: as §4
A short description of data set [13]: Half life in Sprague-Dawley rat at 5 mg/kg, iv. The data set is classed as ADME, organism-based. Further details: dose 5 mg/kg, route intravenous. The conditions noted are these: in vivo. An outline of the steps: as §4
Data set [14] in a line: AUC in Sprague-Dawley rat at 10 mg/kg, po. Type of data set: ADME, organism-based. Details: dose 10 mg/kg, route oral. Particulars: plasma. Put shortly:
as §4

Data set [15] can be described thus: Cmax in Sprague-Dawley rat at 10 mg/kg, po. Type of data set: ADME, organism-based. Particulars: in vivo. Further details: dose 10 mg/kg, route oral. An outline of the steps:
as §4

Data set [16] is described as follows: Tmax in Sprague-Dawley rat at 10 mg/kg, po. Type of data set: ADME, organism-based. Details: dose 10 mg/kg, route oral. Particulars: in vivo. An outline of the steps: as §4
Data set [17] is described as follows: Half life in Sprague-Dawley rat at 10 mg/kg, po. The conditions noted are these: in vivo. Details: dose 10 mg/kg, route oral. Type of data set: ADME, organism-based. An outline of the steps: as §4
The nature of data set [18]: Oral bioavailability in Sprague-Dawley rat at 10 mg/kg, po. The data set is classed as ADME, organism-based. Particulars: in vivo. Put shortly:
as §4

The subject of a further data set is Rattus norvegicus. The data set can be described thus: Cmax in Sprague-Dawley rat plasma at 10 mg/kg, iv and po. The conditions noted are these: in vivo. Details: dose 10 mg/kg, route oral. The data set is classed as ADME, organism-based.
Data set [19] can be described thus: Tmax in Sprague-Dawley rat plasma at 10 mg/kg, iv and po. The data set is classed as ADME, organism-based. Details: dose 10 mg/kg, route oral.
Data set [20] has as its target T1, Proto-oncogene tyrosine-protein kinase Src.
The target of data set [21] is Vascular endothelial growth factor receptor 2 (Homo sapiens) (UniProt P35968). The data set can be described thus: Inhibition of VEGFR2 at 10 uM. An outline of the steps:
as §1

Data set [22] relates to PC-3. The data set is described as follows: Antiproliferative activity against human PC3 cells after 72 hrs by SRB assay. The data set is classed as functional, cell-based. Put shortly:
as §2

Data set [23] has as its system A-431. The data set is described as follows: Antiproliferative activity against human A431 cells after 72 hrs by SRB assay. The data set is classed as functional, cell-based. An outline of the steps:
as §2

The test system of data set [24] is A-431. The data set can be described thus: Inhibition of EGF-stimulated tyrosine phosphorylation in human A431 cells.
Another data set concerns SK-BR-3. The data set is described as follows: Antiproliferative activity against human SKBR3 cells expressing HER2 at < 10 uM after 72 hrs by SRB assay. Type of data set: functional, cell-based. Put shortly: as §2
The target of data set [25] is Epidermal growth factor receptor (Homo sapiens, UniProt P00533).
Chain of Epidermal growth factor receptor (P00533 whole entry): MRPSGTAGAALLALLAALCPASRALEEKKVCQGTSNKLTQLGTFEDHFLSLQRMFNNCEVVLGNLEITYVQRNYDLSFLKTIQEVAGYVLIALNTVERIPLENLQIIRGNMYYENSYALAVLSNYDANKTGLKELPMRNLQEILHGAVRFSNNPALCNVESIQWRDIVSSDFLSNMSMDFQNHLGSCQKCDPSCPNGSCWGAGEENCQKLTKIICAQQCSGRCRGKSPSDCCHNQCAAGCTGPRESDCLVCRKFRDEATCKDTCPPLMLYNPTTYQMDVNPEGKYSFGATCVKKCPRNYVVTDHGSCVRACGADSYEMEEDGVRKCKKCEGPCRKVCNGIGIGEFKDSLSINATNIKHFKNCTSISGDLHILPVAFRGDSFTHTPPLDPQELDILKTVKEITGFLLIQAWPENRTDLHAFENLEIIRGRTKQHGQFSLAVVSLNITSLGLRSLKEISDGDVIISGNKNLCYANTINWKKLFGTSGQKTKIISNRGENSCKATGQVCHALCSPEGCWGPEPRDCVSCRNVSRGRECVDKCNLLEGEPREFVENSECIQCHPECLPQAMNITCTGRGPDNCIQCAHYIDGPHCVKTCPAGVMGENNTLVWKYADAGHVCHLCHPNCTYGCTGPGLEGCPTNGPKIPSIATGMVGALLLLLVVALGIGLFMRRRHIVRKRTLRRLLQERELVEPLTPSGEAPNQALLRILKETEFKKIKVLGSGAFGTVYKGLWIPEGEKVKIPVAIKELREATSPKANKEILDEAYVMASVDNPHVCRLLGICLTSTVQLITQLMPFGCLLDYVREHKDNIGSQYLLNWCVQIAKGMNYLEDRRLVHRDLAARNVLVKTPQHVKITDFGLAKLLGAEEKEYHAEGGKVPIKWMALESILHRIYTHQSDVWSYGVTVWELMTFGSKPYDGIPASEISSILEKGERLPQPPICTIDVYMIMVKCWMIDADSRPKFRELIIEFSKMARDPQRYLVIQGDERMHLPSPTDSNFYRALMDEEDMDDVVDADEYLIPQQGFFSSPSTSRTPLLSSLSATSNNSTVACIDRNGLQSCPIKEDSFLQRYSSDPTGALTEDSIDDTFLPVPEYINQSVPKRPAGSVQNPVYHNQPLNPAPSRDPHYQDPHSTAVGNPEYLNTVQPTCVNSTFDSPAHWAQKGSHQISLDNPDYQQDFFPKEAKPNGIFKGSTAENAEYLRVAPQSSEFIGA

SMILES strings stand for the structures. The source made the active and inactive calls. The calls are words filed in the database; no cut-off is given here.

By AUC is commonly meant the area under the concentration-time curve, a measure of exposure. A lower AUC goes with low exposure. As a reminder, the Cmax is the maximum level reached in the sampled fluid or tissue. As usually defined, the Tmax is the time from dosing to the highest level. One may read the half-life as the time in which the quantity being followed falls by half. Usually bioavailability stands for dose-corrected exposure relative to a reference, in per cent. A higher bioavailability goes with much systemic uptake. The IC50 is the midpoint of a concentration-inhibition curve. Read a high IC50 as weaker potency in that assay.

T1 sequence (P12931 2-536 limits assumed): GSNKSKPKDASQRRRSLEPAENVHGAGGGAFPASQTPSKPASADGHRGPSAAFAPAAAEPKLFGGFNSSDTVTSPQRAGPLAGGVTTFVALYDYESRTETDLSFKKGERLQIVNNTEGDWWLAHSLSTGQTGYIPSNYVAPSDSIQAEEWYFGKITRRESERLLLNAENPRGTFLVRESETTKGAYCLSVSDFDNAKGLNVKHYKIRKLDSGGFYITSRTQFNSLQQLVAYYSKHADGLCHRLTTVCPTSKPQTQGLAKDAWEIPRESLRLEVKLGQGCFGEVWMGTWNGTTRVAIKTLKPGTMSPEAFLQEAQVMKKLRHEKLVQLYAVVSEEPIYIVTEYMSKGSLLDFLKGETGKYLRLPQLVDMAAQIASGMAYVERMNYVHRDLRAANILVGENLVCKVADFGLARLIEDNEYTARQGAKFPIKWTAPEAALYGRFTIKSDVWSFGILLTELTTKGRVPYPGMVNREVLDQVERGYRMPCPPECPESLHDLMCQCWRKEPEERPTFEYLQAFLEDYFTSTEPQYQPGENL
Chain of Vascular endothelial growth factor receptor 2 (Homo sapiens) (P35968 whole entry): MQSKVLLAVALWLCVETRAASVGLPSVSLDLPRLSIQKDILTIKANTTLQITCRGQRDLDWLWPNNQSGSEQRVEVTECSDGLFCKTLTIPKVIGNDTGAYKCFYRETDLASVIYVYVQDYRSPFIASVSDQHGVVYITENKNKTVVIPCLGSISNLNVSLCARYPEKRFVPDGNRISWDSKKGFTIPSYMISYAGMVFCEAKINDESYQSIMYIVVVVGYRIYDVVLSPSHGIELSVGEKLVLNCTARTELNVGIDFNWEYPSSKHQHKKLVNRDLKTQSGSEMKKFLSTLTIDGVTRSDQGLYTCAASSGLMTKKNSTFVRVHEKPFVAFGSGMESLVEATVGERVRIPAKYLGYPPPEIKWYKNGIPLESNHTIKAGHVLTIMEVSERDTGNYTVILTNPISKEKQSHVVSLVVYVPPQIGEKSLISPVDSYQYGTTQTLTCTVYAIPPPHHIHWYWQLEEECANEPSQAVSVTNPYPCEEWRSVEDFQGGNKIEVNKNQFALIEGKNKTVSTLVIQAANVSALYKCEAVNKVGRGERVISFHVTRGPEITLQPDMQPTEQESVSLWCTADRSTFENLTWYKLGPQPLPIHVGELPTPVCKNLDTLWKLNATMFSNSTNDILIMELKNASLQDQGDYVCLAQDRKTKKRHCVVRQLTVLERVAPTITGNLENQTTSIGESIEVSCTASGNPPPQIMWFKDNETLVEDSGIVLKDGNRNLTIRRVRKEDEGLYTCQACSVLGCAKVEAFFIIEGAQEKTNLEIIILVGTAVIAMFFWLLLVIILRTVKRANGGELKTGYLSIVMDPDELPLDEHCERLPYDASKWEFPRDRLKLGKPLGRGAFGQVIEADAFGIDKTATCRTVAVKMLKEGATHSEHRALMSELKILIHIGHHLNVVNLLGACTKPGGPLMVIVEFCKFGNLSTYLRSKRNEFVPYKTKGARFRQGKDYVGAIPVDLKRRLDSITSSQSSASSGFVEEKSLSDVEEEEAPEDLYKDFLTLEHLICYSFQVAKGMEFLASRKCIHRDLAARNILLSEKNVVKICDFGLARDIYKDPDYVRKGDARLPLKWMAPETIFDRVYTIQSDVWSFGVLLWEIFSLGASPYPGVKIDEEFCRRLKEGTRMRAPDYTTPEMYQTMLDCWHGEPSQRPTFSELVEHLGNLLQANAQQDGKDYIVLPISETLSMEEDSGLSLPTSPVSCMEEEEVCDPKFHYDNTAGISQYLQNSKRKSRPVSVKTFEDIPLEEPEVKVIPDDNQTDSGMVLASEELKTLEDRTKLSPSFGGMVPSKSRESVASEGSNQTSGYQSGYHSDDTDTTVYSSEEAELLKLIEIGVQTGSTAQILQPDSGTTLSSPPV

Take `CCN1CCN(Cc2ccc(-c3cc4c(N[C@@H](C)c5ccccc5)ncnc4[nH]3)cc2)CC1`: in [1], the result was Active.
On the same count and under the same terms, under `C=CC(=O)Nc1cc2c(Nc3cc(OC)c(Cl)cc3OC)ncnc2cc1OCC1CCN(C)CC1` stands “Active”; under `CN(C)CCC(=O)Nc1cc2c(Nc3ccc(F)c(Cl)c3)ncnc2cc1OCCCN1CCOCC1`, “Active”.
As to `COCCOc1cc2ncnc(Nc3c(Cl)ccc4c3OCO4)c2cc1NC(=O)[C@@H]1CCCN1`, the result (with MCF7; in [21]; with SK-BR-3) was inactive. Also, the Activity entry with PC-3 [2] was “tde”; in data set [3], “tde”; with A-431 [4], “tde”; in data set [5], “tde”; with PC-3 [22] it was “Dose-dependent effect”; with A-431 [23] it was “Dose-dependent effect”. The result (with PC-3 [6]; in data set [7]; with A-431 [8]; in data set [9]) was Active. Moreover, the figures for the area under the curve (AUC) in data set [10] and in data set [14] were 2400 ng·h/mL and 1240 ng·h/mL, respectively. For the same molecule, the Cmax in [11] was 2010 nM; in [15], 120 nM; with Rattus norvegicus, 400 nM. The Tmax was 4.8 min in [12], 4 h in data set [16] and 1 h in [19]. The values for the half-life in data set [13] and in data set [17] were 6.1 h and 5.4 h, respectively. The same molecule had a bioavailability in [18] of 20.4%. Moreover, the IC50 worked out at 0.089 µM in data set [20], 0.78 µM in the data set with A-431 [24] and 7.13 µM in data set [25].
On to `COCCOc1cc2ncnc(Nc3ccc(F)c(Cl)c3)c2cc1NC(=O)[C@@H]1CCCN1`, for which the result in [1] was Active. This molecule also returned a half-maximal inhibitory concentration (IC50) in data set [20] of 0.3 µM.

Source of the values: ChEMBL document CHEMBL1153429, “Structure-based virtual screening of Src kinase inhibitors” (Bioorg Med Chem, 2009).
